Screening data deposited in PubChem by several laboratories.
Hep lipid drop – modulators of hepatic lipid droplet formation | AML12 mouse hepatocytes, oleate lipid droplets, BODIPY imaging | inhibition, % at 6.5 µM | 240,000 compounds, 0.4% hits | AID 1656;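 active = lipid droplet intensity inhibited by at least 50%, with more than 500 cells counted; inconclusive = wells with under 300 cells, treated as cytotoxic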
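Assay system: AML12 mouse liver cells | Compound dosing: One dose, 6.5 µM compound | Read-out basis: Droplet intensity reduction, % inhibition | Measured by: Fluorescence imaging, 20x objective, two fields per well | Schedule: Overnight treatment with compound plus oleate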
HSF1 inhib – HSF1 inhibition | AID 2098 | activity change, negative = inhibition, % at 7.5 µM (by protocol) | 300,000 compounds, 0.77% hits | NIH3T3-HGL HSE-luciferase, MG132-induced, luminescence 8 h; stronger effect = lower value;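 active = more than half of replicate wells show activity change below -50%, luminescence cut by over half; inconclusive = some wells, but at most half, below -50%; inactive = no replicate well below -50%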;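 note: luciferase reports HSF-1 transcriptional activity via heat shock element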
HSF-1 act – increases HSF-1 driven luciferase reporter signal; NIH3T3-HGL HSF-1 luciferase reporter, MG132, 8 h; 100% = twice DMSO control signal; 300,000 compounds, 1.7% hits; AID 504408; activation, % at 9 µM;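 active = mean replicate activation of at least 50% with a set share of replicates each reaching 50%; inconclusive = only one of those two conditions met; inactive = mean below 50% and too few replicates reaching it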
HCV NS3 hel inh – inhibitors of Hepatitis C virus NS3 helicase | 290,000 compounds, 0.56% hits | inhibition, % at 10.9 µM | NS3 helicase DNA unwinding, Cy5 molecular beacon fluorescence;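 active = inhibition above the mean of all tested compounds plus 3 SD, set per campaign, cut at about 35% in these data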
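Compound dosing – single dose, 10.9 µM nominal final, DMSO 0.8% final · System – NS3 helicase fragment of HCV · Buffer or medium – MOPS pH 6.5, MgCl2, DTT, Tween20, BSA · Signal – Cy5 beacon fluorescence read at start and 1 h · Also added – annealed dual-labelled DNA beacon duplex, ATP-started · Schedule – 1 h at 25 °C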
HSP90 refold inh – HSP90 refolding inhibition in rabbit reticulocyte lysate. luciferase refolding luminescence, 3 h. inhibition, % at 5.6 µM. 290,000 compounds, 0.91% hits;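 active = inhibition above the screen-wide mean plus 3 SD, computed separately per campaign, cut at about 16% in these data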;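 note: inhibitors lower the luminescence because luciferase stays unfolded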
HSP90 inh confirm – HSP90 inhibition, confirmation assay; 2,300 compounds, 64% hits; shares compounds with HSP90 refold inh; rabbit reticulocyte lysate, luciferase refolding luminescence, 3 h; inhibition, % at 5.9 µM; in the data active = inhibition above about 18%
FLuc counter – counter-screen for HSP90 inhibitors: inhibitors of firefly luciferase. 2,300 compounds, 48% hits. shares compounds with HSP90 refold inh. purified native firefly luciferase, luminescence. AID 1847. inhibition, % at 5.9 µM;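 active = inhibition above the mean inhibition of all tested sample wells plus 3 SD, cut at about 10% in these data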
Target sequence (P08659 whole entry, looked up): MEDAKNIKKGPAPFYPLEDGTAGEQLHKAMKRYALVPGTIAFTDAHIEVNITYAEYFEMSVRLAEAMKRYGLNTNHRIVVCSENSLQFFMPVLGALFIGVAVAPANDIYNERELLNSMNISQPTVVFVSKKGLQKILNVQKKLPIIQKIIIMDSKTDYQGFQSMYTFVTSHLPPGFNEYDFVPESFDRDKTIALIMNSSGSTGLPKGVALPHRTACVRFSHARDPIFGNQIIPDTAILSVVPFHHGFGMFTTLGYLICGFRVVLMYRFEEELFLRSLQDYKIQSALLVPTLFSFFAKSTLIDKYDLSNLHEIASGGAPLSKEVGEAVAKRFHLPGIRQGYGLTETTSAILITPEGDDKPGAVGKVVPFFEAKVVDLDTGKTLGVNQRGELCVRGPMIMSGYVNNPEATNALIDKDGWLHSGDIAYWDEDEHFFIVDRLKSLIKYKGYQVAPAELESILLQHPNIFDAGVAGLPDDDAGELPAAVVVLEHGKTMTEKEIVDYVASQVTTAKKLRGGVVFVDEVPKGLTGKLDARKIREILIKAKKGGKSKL
Large screens that a line does not name were inactive (follow-up assays come after a bar, where shown). Sampled rows, rich in hits. Any-hit rate of the full collection: about 3.8%.

CCOc1ccc(-c2cc(C(=O)N3CCN(C)CC3)c3ccccc3n2)cc1	none
CN1CCN(c2ccc(NC(=O)N3CCc4ccccc43)cc2)CC1	HSF1 inhib -85.2, HSP90 refold inh 71.8 (no result: Hep lipid drop) | HSP90 inh confirm 70.5 | FLuc counter 61.1
Cc1ccc(CNC(=O)CCC2CCCN(C(=O)c3ccc4c(c3)OCO4)C2)o1 (centres undefined)	none
COC(=O)C(Cc1ccc(O)cc1)NC(=O)c1ccc2c(c1)OCCO2 (centres undefined)	HSP90 refold inh 26 | HSP90 inh confirm 41 | FLuc counter 28
CSCC[C@H](NC(=O)Cc1c(C)c2cc3c4c(oc3cc2oc1=O)CCCC4)C(=O)O	none
O=c1c2ccccc2cnn1Cc1nnc(-c2cccs2)o1	HSP90 refold inh 19.4 | HSP90 inh confirm inactive | FLuc counter inactive
CC(=O)c1cc(-c2ccccc2)n(CCC(=O)NC2CCCCC2)c1C	HSP90 refold inh 27 | HSP90 inh confirm inactive | FLuc counter inactive
Cc1ccc2c(NC(=O)c3ccc(Br)o3)cccc2n1	none
CC(=O)NC(c1ccccc1)c1cc(Cl)c2cccnc2c1O (centres undefined)	HSF1 inhib -83, HSP90 refold inh 18 | HSP90 inh confirm inactive | FLuc counter inactive
CCCc1cc(=O)oc2cc(OCC(=O)NCC3CCC(C(=O)O)CC3)ccc12 (centres undefined)	HSP90 refold inh 24.6 (no result: Hep lipid drop) | HSP90 inh confirm inactive | FLuc counter inactive
O=C(O)c1cccc(N/N=C/c2ccc(OC(F)(F)F)cc2)c1	HSF1 inhib -56.0, HSP90 refold inh 47.2 (no result: Hep lipid drop) | HSP90 inh confirm 75.7 | FLuc counter 75.6
CC(C)(C)c1ccc(C(=O)Nc2ccc(C=C(C#N)C#N)cc2)cc1	HSP90 refold inh 39 | HSP90 inh confirm 45 | FLuc counter inactive
CCc1cc(=O)oc2cc(OCc3ccc(C(=O)O)o3)ccc12	HSP90 refold inh 27.4 | HSP90 inh confirm 32.7 | FLuc counter inactive
N#CCc1nn2c(-c3ccccc3)ccnc2c1C#N	none
COc1cc2c(cc1OC)CN(CC(=O)Nc1ccc(C)cc1)CC2	none (no result: Hep lipid drop)
O=C(Nc1ccc2ccccc2c1)c1ccc(Cl)cc1Cl	HSF-1 act 51, HSP90 refold inh 17 | HSP90 inh confirm 37 | FLuc counter 20
Cc1c(CCCC(=O)O)sc(N)c1C(=O)c1cccc(C(F)(F)F)c1	none (no result: Hep lipid drop, HCV NS3 hel inh, HSP90 refold inh)
Clc1ncccc1-c1nnn(-c2ccccc2)n1	HSP90 refold inh 20.8 | HSP90 inh confirm 17.2 | FLuc counter inactive
CN1CCN(c2ccc(NC(=O)Cc3ccccc3)cc2)CC1	none
COc1ccc(CCNC(=O)CCCn2ncn3c(cc4occc43)c2=O)c(OC)c1	none
CC1=C(C#N)C(=O)N(C2CCS(=O)(=O)C2)C(=O)/C1=C\c1ccc(C)o1 (centres undefined)	none
CCOc1ccc(C(=O)Nc2ccc3c(c2)OCCO3)cc1	HSF-1 act 118, HSP90 refold inh 22 | HSP90 inh confirm 37 | FLuc counter 16
COc1ccc2c(c1)sc1nc(-c3ccccc3)cn12	HSF1 inhib -67.6, HSP90 refold inh 62.7 | HSP90 inh confirm 89.9 | FLuc counter 85.8
CCCCS(=O)(=O)N1CCN(S(=O)(=O)c2ccc(Cl)s2)CC1	none
CCN(Cc1nc(-c2cccc(C)c2)no1)C(=O)c1ccco1	HSP90 refold inh 21 | HSP90 inh confirm inactive | FLuc counter inactive
Cc1ccccc1N=Nc1c(C)[nH]n(C(N)=S)c1=O	none
COc1ccc(CCN(/C=C2\Sc3ccccc3C2=O)C(C)=O)cc1OC	HSP90 refold inh 25 | HSP90 inh confirm inactive | FLuc counter inactive
COc1cccc(/C=C/c2ccccn2)c1O	HSP90 refold inh 17.3 | HSP90 inh confirm 17.4 | FLuc counter 9.9
O=C(CCl)Nc1ccc(-c2ccccc2)cc1	HSF1 inhib inconclusive
COc1ccccc1C(=O)N(Cc1ccccc1)c1ccc(C)cc1	HSP90 refold inh 57 | HSP90 inh confirm inactive | FLuc counter inactive
CC(C)(C)N=C1NN=C(c2ccc(Cl)cc2)CS1	HSF1 inhib inconclusive, HSP90 refold inh 20 | HSP90 inh confirm 22 | FLuc counter 22
COCCCn1c(=O)/c(=C\c2ccccc2OC(F)F)s/c1=C(/C#N)C(=O)NC(C)C	none
O=C(c1ccco1)N1CCCN(Cc2nc(Cc3ccccc3)no2)CC1	none (no result: HSF1 inhib, HSF-1 act)
Cc1[nH]c2ccccc2c1/C=N/Nc1nncn1N	HSP90 refold inh 78.3 (no result: HSF1 inhib, HSF-1 act) | HSP90 inh confirm inactive | FLuc counter inactive
Cc1nc2ccc(S(=O)(=O)NC(C(=O)Nc3nccs3)C(C)C)cc2s1 (centres undefined)	none
CCCc1ccc(OCc2ccc(C(=O)N/N=C/c3cccnc3)o2)cc1	HSP90 refold inh 36 | HSP90 inh confirm 26 | FLuc counter inactive
CC1(C)Cc2nc3sc4c(SCC(=O)O)ncnc4c3cc2CO1	HSP90 refold inh 19 (no result: HSF1 inhib, HSF-1 act) | HSP90 inh confirm 31 | FLuc counter inactive
O=c1oc2cc(OCc3ccc([N+](=O)[O-])cc3)ccc2c2c1CCCC2	none
CC1CCCCC1NC(=O)c1ccc(NC2=NC3CS(=O)(=O)CC3S2)cc1 (centres undefined)	none
O=C(CCC(=O)Nc1cccc2ccccc12)N/N=C/c1ccco1	none
CC(=O)N(/N=C1\Sc2ccccc2C1=O)c1ccc(C)cc1C	HSF1 inhib -85.5, HSP90 refold inh 41.5 (no result: Hep lipid drop) | HSP90 inh confirm 79.1 | FLuc counter 57.6
COc1ccc(NC(=S)Nc2ccc3nsnc3c2)cc1	HSF-1 act inconclusive, HSP90 refold inh 43 | HSP90 inh confirm inactive | FLuc counter inactive
CCOC(=O)c1cn2nc(N3CCCC3)ccc2n1	HSP90 refold inh 34 | HSP90 inh confirm 67 | FLuc counter 43
CCN(CC)S(=O)(=O)c1ccc(C)c(NC(=O)CN(C)C)c1	HSP90 refold inh 48.8 | HSP90 inh confirm inactive | FLuc counter inactive
O=C(NCc1cccnc1)C1CCC(CNS(=O)(=O)c2cccc3nsnc23)CC1 (centres undefined)	none
CCOC(=O)c1cn2nc(N3CCCCC3)ccc2n1	HSP90 refold inh 39 | HSP90 inh confirm 72 | FLuc counter 59
COc1ccc(OC)c(/C=C/C(=O)OCC(=O)c2c(N)n(C)c(=O)n(C)c2=O)c1	none
COc1ccc(/C=N/NC(=S)Nc2cccc(C(=O)O)c2)cc1	none
Cc1ccccc1C(=O)Nc1ccc2c(c1)OCO2	HSP90 refold inh 22 (no result: Hep lipid drop) | HSP90 inh confirm 36 | FLuc counter 15
C=CCN(CC=C)C(=S)Nc1ccc2nsnc2c1	HSP90 refold inh 31 | HSP90 inh confirm inactive | FLuc counter inactive
O=C1CCCN1CCC1CCCCN1Cc1nc(-c2cnccn2)no1 (centres undefined)	none
Brc1ccccc1OCCCN1CCCCCC1	none
CC(=NC1CCCC1)c1c(C)[nH]n(-c2nc3ccccc3s2)c1=O	HSP90 refold inh 19 (no result: Hep lipid drop) | HSP90 inh confirm 19 | FLuc counter inactive
Cc1ccc(-c2nc3cc(NC(=O)C(C)C)ccc3o2)cc1C	HSP90 refold inh 34 | HSP90 inh confirm 53 | FLuc counter 54
C=C(C)CC(Nc1ccc(OC)cc1)c1ccco1 (centres undefined)	none
